{"source": "ChEMBL document CHEMBL4229344", "about": "(Eur J Med Chem, 2018)", "key": {"[1]": {"molecular_target": "Leukocyte tyrosine kinase receptor (Homo sapiens) (UniProt P29376)", "experiment": "Binding affinity to wild-type human partial length LTK (P422 to S744 residues) expressed in bacterial expression system assessed as residual binding level at 1 uM by Kinomescan method relative to control", "summary_of_the_method": "(§1)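 Kinome-wide competition binding screen against a panel of 468 purified kinases/mutants, with the test compound at a single concentration of 1 μM. Read-out is the relative binding activity of each kinase in the presence of compound.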"}, "[2]": {"molecular_target": "Cyclin-dependent kinase-like 1 (Homo sapiens) (UniProt Q00532)", "sequence (Q00532 whole entry, the tested form may be a part)": "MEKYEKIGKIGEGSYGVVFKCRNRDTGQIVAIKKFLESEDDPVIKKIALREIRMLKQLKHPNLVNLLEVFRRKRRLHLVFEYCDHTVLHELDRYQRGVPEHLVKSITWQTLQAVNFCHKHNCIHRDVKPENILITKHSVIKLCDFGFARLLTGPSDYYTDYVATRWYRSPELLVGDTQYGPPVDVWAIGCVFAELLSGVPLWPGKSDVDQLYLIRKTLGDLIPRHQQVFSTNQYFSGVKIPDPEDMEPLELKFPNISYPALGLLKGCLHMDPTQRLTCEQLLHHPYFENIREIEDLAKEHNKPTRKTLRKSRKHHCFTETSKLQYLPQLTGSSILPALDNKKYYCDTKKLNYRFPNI", "experiment": "Binding affinity to wild-type human full length CDKL1 (M1 to I358 residues) expressed in mammalian expression system assessed as residual binding level at 1 uM by Kinomescan method relative to control", "summary_of_the_method": "(§2)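 Single-concentration (1 μM) competition-binding screen run by KINOMEscan against a panel of 468 purified kinases and mutants. The read-out is the relative binding activity of the test compound to each kinase.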"}, "[3]": {"molecular_target": "Casein kinase I isoform alpha-like (Homo sapiens) (UniProt Q8N752)", "experiment": "Binding affinity to wild-type human full length CSNK1A1L (M1 to N337 residues) expressed in bacterial expression system assessed as residual binding level at 1 uM by Kinomescan method relative to control", "summary_of_the_method": "as §2"}, "[4]": {"molecular_target": "Macrophage-stimulating protein receptor (Homo sapiens) (UniProt Q04912)", "experiment": "Binding affinity to wild-type human partial length MST1R (I1057 to L1363 residues) expressed in bacterial expression system assessed as residual binding level at 1 uM by Kinomescan method relative to control"}, "[5]": {"molecular_target": "Cyclin-dependent kinase-like 3 (Homo sapiens) (UniProt Q8IVW4)", "experiment": "Binding affinity to wild-type human partial length CDKL3 (M1 to D327 residues) expressed in bacterial expression system assessed as residual binding level at 1 uM by Kinomescan method relative to control", "summary_of_the_method": "as §1"}, "[6]": {"molecular_target": "Tyrosine-protein kinase Fes/Fps (Homo sapiens) (UniProt P07332)", "experiment": "Binding affinity to wild-type human partial length FES (I527 to R822 residues) expressed in bacterial expression system assessed as residual binding level at 1 uM by Kinomescan method relative to control"}, "[7]": {"experiment": "Half life in Sprague-Dawley rat at 1 mg/kg, iv", "format": "ADME, organism-based", "conditions": "in vivo"}, "[8]": {"molecular_target": "Ribosomal protein S6 kinase alpha-6 (Homo sapiens) (UniProt Q9UK32)", "experiment": "Binding affinity to wild-type human partial length C-terminal RSK4 kinase domain 2 (I401 to Y711 residues) expressed in bacterial expression system assessed as residual binding level at 1 uM by Kinomescan method relative to control"}, "[9]": {"molecular_target": "Epidermal growth factor receptor (Homo sapiens) (UniProt P00533)", "sequence (P00533 whole entry, the tested form may be a part)": "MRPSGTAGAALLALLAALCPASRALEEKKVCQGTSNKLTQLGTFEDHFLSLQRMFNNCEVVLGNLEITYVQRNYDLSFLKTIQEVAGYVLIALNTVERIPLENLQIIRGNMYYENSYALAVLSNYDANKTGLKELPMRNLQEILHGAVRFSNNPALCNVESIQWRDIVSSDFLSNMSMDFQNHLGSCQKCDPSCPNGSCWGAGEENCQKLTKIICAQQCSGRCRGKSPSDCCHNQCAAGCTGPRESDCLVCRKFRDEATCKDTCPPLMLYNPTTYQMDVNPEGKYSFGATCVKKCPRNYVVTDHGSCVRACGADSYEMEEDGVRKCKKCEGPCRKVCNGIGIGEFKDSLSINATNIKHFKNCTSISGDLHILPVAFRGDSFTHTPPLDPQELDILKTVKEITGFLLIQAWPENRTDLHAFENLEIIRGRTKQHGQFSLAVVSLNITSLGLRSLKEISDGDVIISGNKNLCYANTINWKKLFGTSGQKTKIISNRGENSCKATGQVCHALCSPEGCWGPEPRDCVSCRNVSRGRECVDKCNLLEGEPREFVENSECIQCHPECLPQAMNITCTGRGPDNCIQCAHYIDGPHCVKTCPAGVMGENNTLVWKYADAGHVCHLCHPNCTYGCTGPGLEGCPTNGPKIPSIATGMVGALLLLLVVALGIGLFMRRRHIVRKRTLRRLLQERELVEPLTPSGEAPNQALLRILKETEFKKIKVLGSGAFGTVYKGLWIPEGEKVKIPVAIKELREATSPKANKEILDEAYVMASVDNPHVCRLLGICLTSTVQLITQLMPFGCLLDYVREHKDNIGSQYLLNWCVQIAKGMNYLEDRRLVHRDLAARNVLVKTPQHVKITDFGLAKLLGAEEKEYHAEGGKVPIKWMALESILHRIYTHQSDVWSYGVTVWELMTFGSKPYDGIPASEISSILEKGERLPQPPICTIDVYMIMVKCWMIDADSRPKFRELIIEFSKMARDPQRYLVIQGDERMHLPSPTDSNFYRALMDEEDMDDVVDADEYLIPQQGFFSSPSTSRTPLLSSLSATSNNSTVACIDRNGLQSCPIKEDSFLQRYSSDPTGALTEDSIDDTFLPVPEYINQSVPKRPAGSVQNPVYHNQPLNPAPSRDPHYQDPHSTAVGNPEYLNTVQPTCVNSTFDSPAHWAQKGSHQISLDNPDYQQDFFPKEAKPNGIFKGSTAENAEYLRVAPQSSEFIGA", "experiment": "Binding affinity to human partial length EGFR L747-T751del/Sins mutant expressed in bacterial expression system assessed as residual binding level at 1 uM by Kinomescan method relative to control", "summary_of_the_method": "(§3)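 Kinome-wide single-concentration binding screen (KINOMEscan) at 1 μM against a panel of 468 purified kinases and mutants. Read-out is relative binding of each kinase compared with control. Selectivity across the panel was summarised as an S(10) score.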"}, "[10]": {"system": "Hepatocyte growth factor receptor (Homo sapiens), P08581 [Y1235D]", "experiment": "Binding affinity to human partial length MET Y1235D mutant (D1010 to S1367 residues) expressed in bacterial expression system assessed as residual binding level at 1 uM by Kinomescan method relative to control", "summary_of_the_method": "as §3"}, "[11]": {"molecular_target": "Epidermal growth factor receptor (Homo sapiens) (UniProt P00533)", "experiment": "Binding affinity to wild-type human partial length EGFR (R669 to V1011 residues) expressed in bacterial expression system assessed as residual binding level at 1 uM by Kinomescan method relative to control"}, "[12]": {"molecular_target": "Bone morphogenetic protein receptor type-2 (Homo sapiens) (UniProt Q13873)", "experiment": "Binding affinity to wild-type human partial length BMPR2 (R179 to Q526 residues) expressed in mammalian expression system assessed as residual binding level at 1 uM by Kinomescan method relative to control", "summary_of_the_method": "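Single-concentration KINOMEscan (DiscoverX) binding screen at 1 μM against a panel of 468 purified kinases and mutants. The read-out is binding relative to control.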"}, "[13]": {"molecular_target": "Serine/threonine-protein kinase pim-3 (Homo sapiens) (UniProt Q86V86)", "experiment": "Binding affinity to wild-type human partial length PIM3 (G16 to A317 residues) expressed in bacterial expression system assessed as residual binding level at 1 uM by Kinomescan method relative to control"}, "[14]": {"molecular_target": "Epidermal growth factor receptor (Homo sapiens) (UniProt P00533)", "experiment": "Binding affinity to human partial length EGFR E746-A750del mutant expressed in bacterial expression system assessed as residual binding level at 1 uM by Kinomescan method relative to control", "summary_of_the_method": "as §3"}, "[15]": {"molecular_target": "Receptor-type tyrosine-protein kinase FLT3 (Homo sapiens) (UniProt P36888)", "sequence (P36888 whole entry, the tested form may be a part)": "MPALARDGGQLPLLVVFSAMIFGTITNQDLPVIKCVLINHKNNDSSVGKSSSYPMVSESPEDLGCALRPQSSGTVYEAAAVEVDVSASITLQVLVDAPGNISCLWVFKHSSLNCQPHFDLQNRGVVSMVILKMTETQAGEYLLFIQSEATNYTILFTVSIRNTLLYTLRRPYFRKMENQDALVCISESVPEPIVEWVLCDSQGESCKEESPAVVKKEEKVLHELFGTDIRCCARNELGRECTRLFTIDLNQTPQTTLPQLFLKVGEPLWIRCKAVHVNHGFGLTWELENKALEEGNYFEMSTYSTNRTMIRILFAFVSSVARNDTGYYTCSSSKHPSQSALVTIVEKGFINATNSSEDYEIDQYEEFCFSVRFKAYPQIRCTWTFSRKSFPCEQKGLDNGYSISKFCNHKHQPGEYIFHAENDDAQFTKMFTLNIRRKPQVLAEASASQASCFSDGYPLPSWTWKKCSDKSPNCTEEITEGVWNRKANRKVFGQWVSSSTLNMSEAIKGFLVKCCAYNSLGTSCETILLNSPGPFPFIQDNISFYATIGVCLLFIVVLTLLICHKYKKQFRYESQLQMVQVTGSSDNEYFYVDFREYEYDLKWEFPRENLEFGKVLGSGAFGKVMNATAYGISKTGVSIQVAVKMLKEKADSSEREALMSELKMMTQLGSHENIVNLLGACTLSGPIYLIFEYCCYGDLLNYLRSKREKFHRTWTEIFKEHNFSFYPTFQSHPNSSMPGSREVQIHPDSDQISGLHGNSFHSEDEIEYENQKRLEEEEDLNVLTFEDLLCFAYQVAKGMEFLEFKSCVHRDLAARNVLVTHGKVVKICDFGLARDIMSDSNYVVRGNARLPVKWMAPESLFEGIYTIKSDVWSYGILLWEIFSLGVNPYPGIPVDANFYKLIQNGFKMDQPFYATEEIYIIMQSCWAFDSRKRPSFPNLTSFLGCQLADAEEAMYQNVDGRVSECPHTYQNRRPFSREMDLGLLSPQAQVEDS", "experiment": "Binding affinity to wild-type human partial length FLT3 (V592 to Y969 residues) expressed in bacterial expression system assessed as residual binding level at 1 uM by Kinomescan method relative to control"}, "[16]": {"molecular_target": "Eukaryotic translation initiation factor 2-alpha kinase 1 (Homo sapiens) (UniProt Q9BQI3)", "experiment": "Binding affinity to wild-type human partial length EIF2AK1 (Q147 to E603 residues) expressed in mammalian expression system assessed as residual binding level at 1 uM by Kinomescan method relative to control"}, "[17]": {"molecular_target": "Serine/threonine-protein kinase MRCK gamma (Homo sapiens) (UniProt Q6DT37)", "sequence (Q6DT37 whole entry, the tested form may be a part)": "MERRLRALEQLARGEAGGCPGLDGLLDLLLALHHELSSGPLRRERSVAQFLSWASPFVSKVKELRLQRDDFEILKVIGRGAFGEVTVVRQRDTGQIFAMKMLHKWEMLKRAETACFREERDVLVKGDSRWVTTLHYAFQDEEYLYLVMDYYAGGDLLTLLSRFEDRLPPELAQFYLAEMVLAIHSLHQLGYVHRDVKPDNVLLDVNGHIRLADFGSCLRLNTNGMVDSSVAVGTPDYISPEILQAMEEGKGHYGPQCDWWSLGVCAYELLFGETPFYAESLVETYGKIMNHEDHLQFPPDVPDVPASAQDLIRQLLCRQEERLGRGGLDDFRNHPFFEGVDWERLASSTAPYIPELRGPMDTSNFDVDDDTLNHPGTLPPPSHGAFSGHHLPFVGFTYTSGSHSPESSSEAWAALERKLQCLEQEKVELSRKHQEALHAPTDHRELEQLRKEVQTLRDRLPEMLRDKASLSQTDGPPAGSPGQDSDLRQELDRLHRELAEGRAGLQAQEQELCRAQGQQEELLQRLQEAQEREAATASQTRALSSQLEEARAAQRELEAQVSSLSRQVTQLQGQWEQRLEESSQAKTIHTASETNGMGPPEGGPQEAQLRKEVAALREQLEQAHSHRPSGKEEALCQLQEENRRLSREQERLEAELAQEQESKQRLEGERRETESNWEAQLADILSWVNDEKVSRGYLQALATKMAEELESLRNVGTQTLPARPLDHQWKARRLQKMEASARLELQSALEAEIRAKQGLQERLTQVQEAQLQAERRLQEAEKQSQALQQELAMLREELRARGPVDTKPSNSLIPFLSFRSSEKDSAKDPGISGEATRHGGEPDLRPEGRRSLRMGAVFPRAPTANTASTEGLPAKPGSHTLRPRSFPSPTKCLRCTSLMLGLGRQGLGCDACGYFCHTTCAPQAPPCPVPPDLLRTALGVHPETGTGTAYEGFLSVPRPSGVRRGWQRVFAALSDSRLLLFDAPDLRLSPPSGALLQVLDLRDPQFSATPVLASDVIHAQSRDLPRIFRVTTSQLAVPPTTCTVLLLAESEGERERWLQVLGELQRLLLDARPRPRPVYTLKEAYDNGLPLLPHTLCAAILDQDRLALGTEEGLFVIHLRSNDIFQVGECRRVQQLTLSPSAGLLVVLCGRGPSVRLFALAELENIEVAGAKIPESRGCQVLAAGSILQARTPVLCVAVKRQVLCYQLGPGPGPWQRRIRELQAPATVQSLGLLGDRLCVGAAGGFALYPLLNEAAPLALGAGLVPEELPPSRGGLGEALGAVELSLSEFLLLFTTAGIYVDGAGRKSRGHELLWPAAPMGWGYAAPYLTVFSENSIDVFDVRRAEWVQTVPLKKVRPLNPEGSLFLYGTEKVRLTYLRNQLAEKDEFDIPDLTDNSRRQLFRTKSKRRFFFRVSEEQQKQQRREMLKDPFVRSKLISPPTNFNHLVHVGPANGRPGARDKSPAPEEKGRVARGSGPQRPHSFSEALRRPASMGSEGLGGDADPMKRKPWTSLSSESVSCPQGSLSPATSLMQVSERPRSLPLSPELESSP", "experiment": "Binding affinity to wild-type human partial length DMPK2 (S46 to S408 residues) expressed in bacterial expression system assessed as residual binding level at 1 uM by Kinomescan method relative to control"}, "[18]": {"system": "Tyrosine-protein kinase ABL1 (Homo sapiens), P00519 [T315I]", "experiment": "Binding affinity to human phosphorylated ABL1 T315I mutant (S229 to K512 residues) expressed in mammalian expression system assessed as residual binding level at 1 uM by Kinomescan method relative to control", "summary_of_the_method": "as §2"}, "[19]": {"molecular_target": "Glycogen synthase kinase-3 beta (Homo sapiens) (UniProt P49841)", "experiment": "Binding affinity to wild-type human full length GSK3B (M1 to T433 residues) expressed in mammalian expression system assessed as residual binding level at 1 uM by Kinomescan method relative to control", "summary_of_the_method": "(§4)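 KINOMEscan competition binding against 468 purified kinases/mutants, test compound at 1 µM; residual binding relative to control.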"}, "[20]": {"molecular_target": "Mitogen-activated protein kinase kinase kinase kinase 1 (Homo sapiens) (UniProt Q92918)", "experiment": "Binding affinity to wild-type human full length HPK1 (M1 to R799 residues) expressed in bacterial expression system assessed as residual binding level at 1 uM by Kinomescan method relative to control", "summary_of_the_method": "as §4"}, "[21]": {"system": "Tyrosine-protein kinase ABL1 (Homo sapiens), P00519 [Q252H]", "experiment": "Binding affinity to human phosphorylated ABL1 Q252H mutant expressed in mammalian expression system assessed as residual binding level at 1 uM by Kinomescan method relative to control", "summary_of_the_method": "as §2"}, "[22]": {"molecular_target": "5'-AMP-activated protein kinase catalytic subunit alpha-1 (Homo sapiens) (UniProt Q13131)", "experiment": "Binding affinity to wild-type human partial length AMPK alpha1 (M1 to E306 residues) expressed in bacterial expression system assessed as residual binding level at 1 uM by Kinomescan method relative to control", "summary_of_the_method": "as §1"}, "[23]": {"molecular_target": "MAP kinase-activated protein kinase 2 (Homo sapiens) (UniProt P49137)", "sequence (P49137 whole entry, looked up, the tested form may be a part)": "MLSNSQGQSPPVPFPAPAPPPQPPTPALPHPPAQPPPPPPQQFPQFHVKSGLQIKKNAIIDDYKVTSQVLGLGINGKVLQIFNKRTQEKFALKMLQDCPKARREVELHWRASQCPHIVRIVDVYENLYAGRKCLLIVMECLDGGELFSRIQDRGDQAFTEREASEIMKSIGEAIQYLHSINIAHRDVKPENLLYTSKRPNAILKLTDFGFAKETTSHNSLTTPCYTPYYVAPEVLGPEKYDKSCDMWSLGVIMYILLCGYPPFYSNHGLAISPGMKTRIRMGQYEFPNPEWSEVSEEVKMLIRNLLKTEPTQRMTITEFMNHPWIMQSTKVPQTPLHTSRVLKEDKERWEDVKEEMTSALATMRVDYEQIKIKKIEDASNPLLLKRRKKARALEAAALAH", "experiment": "Binding affinity to wild-type human partial length MAPKAPK2 (V48 to D345 residues) expressed in bacterial expression system assessed as residual binding level at 1 uM by Kinomescan method relative to control", "summary_of_the_method": "as §1"}}, "data": [{"smiles": "Cc1ccc(NC(=O)c2ccc(CN(CCN(C)C)C(=O)c3cccnc3)cc2)cc1Nc1nccc(-c2cccnc2)n1", "values": [{"measurement": "Activity", "setting": "[1]", "result": 87, "unit": "%"}, {"measurement": "Activity", "setting": "[2]", "result": 85, "unit": "%"}, {"measurement": "Activity", "setting": "[3]", "result": 93, "unit": "%"}, {"measurement": "Activity", "setting": "[4]", "result": 100, "unit": "%"}, {"measurement": "Activity", "setting": "[5]", "result": 91, "unit": "%"}, {"measurement": "Activity", "setting": "[6]", "result": 85, "unit": "%"}, {"measurement": "half-life", "setting": "[7]", "result": 2.05, "unit": "h"}, {"measurement": "Activity", "setting": "[8]", "result": 100, "unit": "%"}, {"measurement": "Activity", "setting": "[9]", "result": 100, "unit": "%"}, {"measurement": "Activity", "setting": "[10]", "result": 93, "unit": "%"}, {"measurement": "Activity", "setting": "[11]", "result": 73, "unit": "%"}, {"measurement": "Activity", "setting": "[12]", "result": 100, "unit": "%"}, {"measurement": "Activity", "setting": "[13]", "result": 100, "unit": "%"}, {"measurement": "Activity", "setting": "[14]", "result": 100, "unit": "%"}, {"measurement": "Activity", "setting": "[15]", "result": 89, "unit": "%"}, {"measurement": "Activity", "setting": "[16]", "result": 100, "unit": "%"}, {"measurement": "Activity", "setting": "[17]", "result": 100, "unit": "%"}, {"measurement": "Activity", "setting": "[18]", "result": 100, "unit": "%"}, {"measurement": "Activity", "setting": "[19]", "result": 87, "unit": "%"}, {"measurement": "Activity", "setting": "[20]", "result": 94, "unit": "%"}, {"measurement": "Activity", "setting": "[21]", "result": 100, "unit": "%"}, {"measurement": "Activity", "setting": "[22]", "result": 92, "unit": "%"}, {"measurement": "Activity", "setting": "[23]", "result": 92, "unit": "%"}]}]}
